Sampled rows, rich in hits. Any-hit rate of the full collection: about 2.2%.
E-sel inducer – E-selectin induction in HUVECs, primary screen, imaging, HUVEC, immunofluorescence imaging, single point. P16581. normalized: neutral wells 0, TNF-alpha wells 100. activation, % at 7.58 µM. 260,000 compounds, 0.37% hits;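 active means mean E-selectin-positive cell signal at least 10% of the positive control, reached in at least 60% of replicates, without over 20% cell loss; inconclusive means no rule given, readout overlaps actives, possibly toxicity-flagged; inactive means the rest, including those meeting only one limit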
Target sequence (P16581 whole entry, looked up): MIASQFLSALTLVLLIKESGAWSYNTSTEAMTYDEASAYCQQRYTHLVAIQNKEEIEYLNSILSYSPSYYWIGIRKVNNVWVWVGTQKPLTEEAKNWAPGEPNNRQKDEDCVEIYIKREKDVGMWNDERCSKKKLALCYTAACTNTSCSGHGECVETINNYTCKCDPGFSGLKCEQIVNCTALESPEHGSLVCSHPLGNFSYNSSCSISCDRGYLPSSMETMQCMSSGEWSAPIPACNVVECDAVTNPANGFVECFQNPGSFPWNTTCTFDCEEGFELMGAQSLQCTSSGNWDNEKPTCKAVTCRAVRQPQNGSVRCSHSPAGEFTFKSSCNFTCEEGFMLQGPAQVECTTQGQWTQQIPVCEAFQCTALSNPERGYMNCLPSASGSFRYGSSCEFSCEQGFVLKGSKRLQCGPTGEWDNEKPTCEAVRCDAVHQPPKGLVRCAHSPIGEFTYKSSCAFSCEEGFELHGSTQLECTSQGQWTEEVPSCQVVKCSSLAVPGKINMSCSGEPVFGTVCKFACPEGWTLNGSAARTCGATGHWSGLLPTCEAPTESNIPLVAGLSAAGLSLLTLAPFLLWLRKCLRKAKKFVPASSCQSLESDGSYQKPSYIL
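assay system = HUVEC, human umbilical vein endothelial cells | input = 3,000 HUVEC seeded per well | medium = EGM-2 growth medium on 0.1% gelatin-coated wells | dosing = one compound dose added by pin transfer | signal = immunofluorescence imaging | read-out basis = % PE-positive cells | control set = TNF-alpha, DMSO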
DENV2 CPE – inhibitors of DENV2 cytopathic effect, primary screen, cell-based, plate reader, single concentration; DENV2-infected cells, cytopathic effect rescue; AID 651640, 2012; 350,000 compounds, 1.7% hits; CPE inhibition, % at 9.99 µM; in the data active means CPE inhibition above about 20%, passing the limit was not always enough; inconclusive means no clear call, values can overlap the other calls; tested in BHK-21 cells;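 further: 0% = median of neutral control wells and 100% = median of positive control wells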
C2C12 statin – suppressors of statin myotoxicity in C2C12 myotubes, primary screen, cell-based, single point, plate reader; rescue of ATP level, % at 7.49 µM; C2C12 myotubes + simvastatin, ATP luminescence, 48 h; scaled: DMSO 0, geranylgeraniol control 100; 330,000 compounds, 0.78% hits;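 active means mean ATP rescue above about 67%, or every replicate alone reaching that limit, limit read from the data, passing the limit was not always enough; inconclusive means no clear call, values can overlap the other calls; inactive means mean under the limit and some replicate under it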;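 further: myotubes were challenged with 10 µM simvastatin during compound exposure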
Starred values were filed as active, the others as inactive.

C[C@@H]1CN([C@H](C)CO)C(=O)c2cc(NS(=O)(=O)c3ccc(Cl)cc3)ccc2O[C@@H](C)CCCCO[C@@H]1CN(C)S(=O)(=O)c1cn(C)cn1 was read as DENV2 CPE 19.
For CCC(=O)N1CC2(C1)[C@@H](c1ccc(-c3ccc(F)cc3)cc1)[C@H](CO)N2C(=O)CC the results were E-sel inducer 0 and DENV2 CPE 27*.
Screening COc1cc2c(cc1OC)C(C1C(=O)CCCC1=O)N(C(=O)CCl)CC2 (centres undefined) returned C2C12 statin 3.
C(=C\c1ccc(C2[C@H]3CNC[C@@H]2N3CC2CCOCC2)cc1)/c1ccccc1 (some centres undefined) was read as E-sel inducer 0 and DENV2 CPE inconclusive.
For O=C(Cc1ccncc1)Nc1ccc2c(c1)[C@@H]1C[C@H](CC(=O)NC3CCCC3)O[C@H](CO)[C@@H]1O2 the results were E-sel inducer 0, DENV2 CPE -6 and C2C12 statin -5.
Screening C[C@@H]1CN([C@@H](C)CO)C(=O)c2cc(NC(=O)CCN3CCOCC3)ccc2O[C@@H]1CN(C)C(=O)NC1CCCCC1 returned E-sel inducer -7, DENV2 CPE -9 and C2C12 statin 3.
Screening CN1c2ccc(Br)cc2[C@H]2[C@H](CCN2S(=O)(=O)c2ccccc2F)[C@@H]1CO returned E-sel inducer 0, DENV2 CPE 40* and C2C12 statin -11.
O=C(NCC[C@H]1CC[C@@H](NC(=O)c2cccnc2)[C@H](CO)O1)Nc1ccc(Cl)cc1 was read as E-sel inducer 0, DENV2 CPE -3 and C2C12 statin -1.
`Cc1noc(C)c1NC(=O)N(C)C[C@@H]1OCCCC[C@@H](C)Oc2ccc(NC(=O)C3CCCCC3)cc2C(=O)N([C@H](C)CO)C[C@H]1C` gave E-sel inducer 0 and DENV2 CPE -4.
`COc1ccc(C#Cc2c(-c3ccccc3)n(-c3ccccc3)c3ccc(CO)cc23)cc1` gave E-sel inducer 0, DENV2 CPE 2 and C2C12 statin 89*.
Screening CC(C)Nc1nc(NC(C)C)nc(Nn2cnnc2)n1 returned DENV2 CPE -1.
`COc1ccc(S(=O)(=O)N(C)C[C@H]2OCCCC[C@@H](C)Oc3ccc(NS(=O)(=O)c4ccccc4)cc3C(=O)N([C@@H](C)CO)C[C@H]2C)cc1` gave DENV2 CPE 56*.
`COc1ccc(C#Cc2ccc([C@H]3[C@@H](CO)N4CCCCN(C(=O)Nc5ccc(F)cc5)C[C@@H]34)cc2)cc1` gave E-sel inducer 0 and DENV2 CPE 30*.
`C[C@H](NC(=O)C[C@H]1C[C@H]2c3cc(NC(=O)Cc4ccncc4)ccc3O[C@H]2[C@H](CO)O1)c1ccccc1` gave E-sel inducer 0, DENV2 CPE -4 and C2C12 statin 2.
For C[C@H](CO)N1C[C@H](C)[C@H](CN(C)Cc2ccccc2)OCCCC[C@H](C)Oc2ccc(NS(=O)(=O)c3cccs3)cc2C1=O the results were DENV2 CPE -3.
`CCCN1C[C@H](C)[C@H](OC)CN(C)C(=O)c2cc(NC(=O)c3cnccn3)ccc2OC[C@H]1C` gave E-sel inducer 0, DENV2 CPE 17 and C2C12 statin -2.
Cc1cccc(NC(=O)c2onc3c2CCCC3)c1C was read as C2C12 statin 73*.
Screening CC(C)C(OC(=O)c1nsc(Cl)c1Cl)C(=O)NCc1ccccc1 (centres undefined) returned E-sel inducer 32*, DENV2 CPE 0 and C2C12 statin 1.
`CCC(=O)Nc1ccc2c(c1)C(=O)N(C)[C@@H]1CC[C@@H](CC(=O)NCCCN(C)C)O[C@@H]1CO2` gave E-sel inducer 0, DENV2 CPE 0 and C2C12 statin -2.
For CCOC(=O)CNC(=O)N1CCc2ccc(NC(=O)c3ccccc3OC)cc2C1 the results were E-sel inducer 0, DENV2 CPE -1 and C2C12 statin -12.
CC(C)CC#Cc1ccc2c(c1)O[C@H](CN(C)C(=O)Cc1ccccn1)[C@@H](C)CN([C@H](C)CO)S2(=O)=O was read as E-sel inducer 0, DENV2 CPE -14 and C2C12 statin 7.
COc1ccc(COC(=O)C2=C(C)NC(=O)NC2c2cc(OC)ccc2OC)cc1 (centres undefined) was read as E-sel inducer 1, DENV2 CPE -10 and C2C12 statin 12.
Screening Cc1noc(C)c1S(=O)(=O)Nc1cccc2c1O[C@H](CN(C)CC1CCCCC1)[C@H](C)CN([C@H](C)CO)C2=O returned E-sel inducer -4, DENV2 CPE -4 and C2C12 statin 59.
C[C@@H]1CN([C@H](C)CO)C(=O)Cc2cc(NS(=O)(=O)c3ccc(F)cc3)ccc2O[C@@H]1CN(C)S(=O)(=O)c1ccc(Cl)cc1 was read as E-sel inducer 69*, DENV2 CPE -8 and C2C12 statin -1.
`CCC1(C)Cc2c(sc3nc(NN)n(C)c(=O)c23)CO1` (centres undefined) gave C2C12 statin 144*.
`CCCc1cn(CC[C@H]2CC[C@H](NC(=O)C3CCOCC3)[C@@H](CO)O2)nn1` gave E-sel inducer 0, DENV2 CPE -3 and C2C12 statin -6.
`C[C@@H]1CN([C@@H](C)CO)S(=O)(=O)c2ccc(C#Cc3ccccc3F)cc2O[C@@H]1CN(C)C` gave E-sel inducer 0, DENV2 CPE 10 and C2C12 statin 1.
Screening CC1Cc2ccccc2N1C(=O)CSc1nnnn1C (centres undefined) returned C2C12 statin 28.
For C[C@H]1CN([C@@H](C)CO)C(=O)c2cc(NS(=O)(=O)c3ccccc3)ccc2O[C@H]1CN(C)C(=O)NC1CCCCC1 the results were E-sel inducer -6, DENV2 CPE 4 and C2C12 statin 16.
Screening C[C@@H]1CCCCO[C@@H](CN(C)S(=O)(=O)c2cccs2)[C@@H](C)CN([C@@H](C)CO)C(=O)c2cc(NS(=O)(=O)c3cccs3)ccc2O1 returned E-sel inducer 0 and DENV2 CPE 13.
For COc1ccc(S(=O)(=O)N[C@@H]2CC[C@H](CCn3cc(-c4ccccc4F)nn3)O[C@@H]2CO)cc1 the results were E-sel inducer 0, DENV2 CPE -12 and C2C12 statin -2.
For N#Cc1ccc(-c2ccc3c(c2)[C@H]2[C@H](CCN2C(=O)C2CCC2)[C@H](CO)N3)cc1 the results were E-sel inducer 1 and DENV2 CPE 35*.
Screening CC(Oc1ccccc1Cl)C(=O)N1CCOCC1 (centres undefined) returned E-sel inducer 1 and DENV2 CPE 107*.
Screening C[C@H]1CN([C@@H](C)CO)C(=O)Cc2cc(NC(=O)CCN3CCOCC3)ccc2O[C@@H]1CN(C)S(=O)(=O)c1ccc(Cl)cc1 returned E-sel inducer 1, DENV2 CPE -9 and C2C12 statin -2.
`C[C@@H]1CN([C@H](C)CO)C(=O)c2cc(NC(=O)c3ccccc3)ccc2O[C@@H](C)CCCCO[C@H]1CN(C)S(=O)(=O)c1ccc(F)cc1` gave E-sel inducer 0 and DENV2 CPE -4.
`Cc1cccc(C)c1-n1nnnc1C1(C)CCC(=O)N1Cc1ccco1` (centres undefined) gave E-sel inducer 11 and DENV2 CPE 5.
`O=C(O)c1cc(S(=O)(=O)Nc2cccc3ccccc23)c(Cl)cc1Cl` gave DENV2 CPE -4 and C2C12 statin 75*.
Screening C[C@H]1CN([C@@H](C)CO)C(=O)Cc2cc(NC(=O)NC3CCCCC3)ccc2O[C@@H]1CN(C)C(=O)Nc1ccc(F)cc1 returned E-sel inducer 0, DENV2 CPE 1 and C2C12 statin 0.

Screening results: PubChem BioAssay, Broad Institute
